A selection: hits, their analogues and other compounds. The true share with any hit is near 2.5%.
SENP8 block-1 = blocks the human protease SENP8. Q96LD8. 330,000 tested, 1.2% active. inhibition, % at 10 µM. purified SENP8, Z-RLRGG-aminoluciferin cleavage, luminescence; in the data active means inhibition above about 50%
Target sequence (Q96LD8 whole entry, looked up): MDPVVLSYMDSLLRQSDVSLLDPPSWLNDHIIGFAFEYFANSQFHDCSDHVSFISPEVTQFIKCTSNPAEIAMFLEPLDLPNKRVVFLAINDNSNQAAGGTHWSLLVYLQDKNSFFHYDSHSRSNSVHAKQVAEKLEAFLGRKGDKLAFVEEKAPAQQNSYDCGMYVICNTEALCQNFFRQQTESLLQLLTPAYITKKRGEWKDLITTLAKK
SENP7 block = blocks the human protease SENP7 | Q9BQF6 | recombinant SENP7, Z-RLRGG-aminoluciferin luminescence, 40 min | inhibition, % at 5 µM | 330,000 tested, 1.5% active;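 active means inhibition above about 50% at the single test dose, limit read from the data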
SENP6 inh = SENP6 protease inhibition | Recombinant SENP6 catalytic domain, aminoluciferin luminescence | 330,000 tested, 1.8% active | inhibition, % at 10 µM | Q9GZR1;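 active means inhibition above about 50% at the single tested dose, limit read from the data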
SENP8 block-2 = blocks human SENP8 cleavage of Nedd8 substrate; Q96LD8; recombinant SENP8, Nedd8 substrate fluorescence; inhibition, % at 20 µM; 360,000 tested, 0.64% active; in the data active means inhibition mostly above about 40%, no sharp cut-off; inactive means mostly below about 27%
SENP1 inh = inhibitors of human SENP1 SUMO protease catalytic domain | 360,000 tested, 0.21% active | recombinant SENP1 catalytic domain, CyPet-SUMO1-YPet FRET cleavage | Q9P0U3 | inhibition, % at 10 µM | AID 624204;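 active means inhibition at least 30% at 10 µM, raw YFP signal under a set limit, fluorescence ratio 0.5 to 1.5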
Target sequence (Q9P0U3 419-644 limits assumed): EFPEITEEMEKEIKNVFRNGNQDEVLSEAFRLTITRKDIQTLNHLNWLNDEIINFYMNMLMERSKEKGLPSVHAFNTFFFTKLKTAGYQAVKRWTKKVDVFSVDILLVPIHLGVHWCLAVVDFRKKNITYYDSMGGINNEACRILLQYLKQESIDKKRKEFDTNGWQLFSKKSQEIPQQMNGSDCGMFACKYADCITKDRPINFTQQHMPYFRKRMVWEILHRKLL
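Material: hSENP1 catalytic domain, recombinant; medium: Tris pH 8 with BME, BSA, NP40 and catalase; compound: single concentration of 10 µM compound, 0.5% DMSO final; technique: FRET read of cyan and yellow fluorescence; timing: 50 min enzyme reaction, room temperature, light-protected; reagent: SFCypet-SUMO1-SFYpet substrate at 25 nM; control set: no-enzyme low, enzyme-DMSO high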
SENP8 confirm = confirmation of human SENP8 protease inhibitors; shares compounds with SENP7 block; Recombinant SENP8, Z-RLRGG-aminoluciferin luminescence, 60 min; inhibition, % at 12.5 µM; 6,200 tested, 40% active; AID 488912;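 active means mean inhibition across replicates above about 50%, limit read from the data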
SENP6 confirm = confirmation of human SENP6 protease inhibitors; shares compounds with SENP7 block; recombinant SENP6, Z-RLRGG-aminoluciferin luminescence; inhibition, % at 12.5 µM; 6,200 tested, 58% active
SENP7 conf = confirmation of human SENP7 protease inhibitors | shares compounds with SENP7 block | recombinant SENP7, Z-RLRGG-aminoluciferin luminescence, 40 min | inhibition, % at 12.5 µM | 6,200 tested, 69% active | AID 488917
Casp3 SENP sel = inhibits human caspase-3 in SENP selectivity test. shares compounds with SENP7 block. purified caspase-3, Z-DEVD-aminoluciferin luminescence, 60 min. inhibition, % at 12.5 µM. 6,200 tested, 60% active. AID 488918;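 active means mean inhibition above about 50%, limit read from the data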
Target sequence (P42574 28-227 limits assumed): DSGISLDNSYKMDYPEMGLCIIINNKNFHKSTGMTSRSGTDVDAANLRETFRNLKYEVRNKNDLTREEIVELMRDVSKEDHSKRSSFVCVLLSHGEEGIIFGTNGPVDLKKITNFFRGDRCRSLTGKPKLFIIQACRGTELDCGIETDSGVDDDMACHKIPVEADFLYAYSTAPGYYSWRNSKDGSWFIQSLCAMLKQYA
SENP luc ctr = luminescence interference (SENP counter-screen) | inhibition, % at 12.5 µM | AID 488919 | 6,200 tested, 39% active | shares compounds with SENP7 block | Pre-incubated SENP8/Z-RLRGG-aminoluciferin, luciferase luminescence interference;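 active means mean inhibition above about 50% when retested at one dose, limit read from the data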
Hits are given with their value.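 How the source made its calls, unless noted: active means mean inhibition above about 50% in the one-dose retest (limit read from the data); inactive means the rest.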

Results for Cc1ccc(NC(=O)c2cnn(-c3ccccc3)c2C)cc1C ?
SENP8 block-1: 77; SENP7 block: 90; SENP6 inh: 85; SENP8 block-2: inactive; SENP1 inh: inactive; SENP8 confirm: inactive; SENP6 confirm: 86; SENP7 conf: 97; Casp3 SENP sel: 80; SENP luc ctr: inactive

Results for COc1ccc(OCC(=O)N/N=C2\CCCCc3ccccc32)cc1 ?
SENP8 block-1: inactive; SENP7 block: inactive; SENP6 inh: inactive; SENP8 block-2: inactive; SENP1 inh: inactive

How did COc1ccc(/C(C)=N/NC(=S)NCCc2ccccc2)c(O)c1 do in these assays?
SENP8 block-1: inactive; SENP7 block: inactive; SENP6 inh: inactive; SENP8 block-2: inactive; SENP1 inh: inactive

Results for Cc1cnc(NC(=O)c2cc3ccccc3o2)s1 ?
SENP8 block-1: 55; SENP7 block: 75; SENP6 inh: 68; SENP8 block-2: inactive; SENP1 inh: inactive; SENP8 confirm: inactive; SENP6 confirm: inactive; SENP7 conf: 61; Casp3 SENP sel: 51; SENP luc ctr: inactive

Results for CCc1noc(C)c1C(=O)Nc1nc2c(F)cc(F)cc2s1 ?
SENP8 block-1: 83; SENP7 block: 73; SENP6 inh: 90; SENP8 block-2: inactive; SENP1 inh: inactive; SENP8 confirm: 52; SENP6 confirm: 86; SENP7 conf: 98; Casp3 SENP sel: 87; SENP luc ctr: 51

How did CCCCCOc1ccc(CSc2ncn[nH]2)cc1 do in these assays?
SENP8 block-1: inactive; SENP7 block: inactive; SENP6 inh: 64.9; SENP8 block-2: inactive; SENP1 inh: inactive; SENP8 confirm: 70.9; SENP6 confirm: 68.0; SENP7 conf: 85.7; Casp3 SENP sel: inactive; SENP luc ctr: 74.2

Results for COc1ccc(OCc2cn(CC(=O)c3ccc(O)cc3)nn2)cc1 ?
SENP8 block-2: inactive; SENP1 inh: inactive

Results for CCN(C(=O)COC(=O)c1cccnc1Nc1ccccc1F)C1CCS(=O)(=O)C1 (stereo unspecified) ?
SENP8 block-1: 83; SENP7 block: 96; SENP6 inh: 91; SENP8 block-2: inactive; SENP1 inh: inactive; SENP8 confirm: 91; SENP6 confirm: 91; SENP7 conf: 99; Casp3 SENP sel: 94; SENP luc ctr: 90

What do the screens show for `CCOC(=O)c1cc(CC)sc1/N=C/C1=C(O)CC(C)(C)CC1=O`?
SENP8 block-1: inactive; SENP7 block: inactive; SENP6 inh: inactive; SENP8 block-2: inactive; SENP1 inh: inactive

What do the screens show for `Cc1[nH]n(-c2ccccc2)c(=O)c1N=Nc1cccc(C(=O)O)c1`?
SENP8 block-1: inactive; SENP7 block: inactive; SENP6 inh: 56; SENP8 block-2: 49; SENP1 inh: inactive; SENP8 confirm: inactive; SENP6 confirm: inactive; SENP7 conf: 59; Casp3 SENP sel: inactive; SENP luc ctr: inactive

How did CC1CCCN(C2(O)C(=O)Nc3ccc([N+](=O)[O-])cc32)C1 (stereo unspecified) do in these assays?
SENP8 block-1: inactive; SENP7 block: inactive; SENP6 inh: inactive; SENP8 block-2: inactive; SENP1 inh: inactive

Results for CCc1cccc(CC)c1NC(=S)N(CCN(C)C)C(C)c1cccnc1 (stereo unspecified) ?
SENP8 block-1: inactive; SENP7 block: inactive; SENP6 inh: inactive; SENP8 block-2: inactive; SENP1 inh: inactive

What do the screens show for `OC[C@@H]1CN(Cc2cccs2)C[C@H](n2cnc3c(NCc4ccco4)ncnc32)O1`?
SENP8 block-2: inactive; SENP1 inh: inactive

Results for Cc1ccc(C(=O)N2CCN(Cc3ccccc3)CC2)o1 ?
SENP8 block-1: inactive; SENP7 block: inactive; SENP6 inh: inactive; SENP8 block-2: inactive; SENP1 inh: inactive

What do the screens show for `CCCOc1ncnc2c1[nH]c1ccccc12`?
SENP8 block-1: inactive; SENP7 block: inactive; SENP6 inh: inactive; SENP8 block-2: inactive; SENP1 inh: inactive

What do the screens show for `c1ccn2c(c1)nc1c2nc2ccccn21`?
SENP8 block-1: inactive; SENP7 block: inactive; SENP6 inh: inactive; SENP8 block-2: inactive; SENP1 inh: inactive

What do the screens show for `CCCN1C=CC(=C2C(=O)c3ccccc3C2=O)C=C1`?
SENP8 block-1: 90; SENP7 block: 93; SENP6 inh: 95; SENP8 block-2: inactive; SENP1 inh: inactive; SENP8 confirm: 93; SENP6 confirm: 98; SENP7 conf: 102; Casp3 SENP sel: 98; SENP luc ctr: 60

What do the screens show for `O=Cc1ccc(-c2nc3ccccc3s2)o1`?
SENP8 block-1: 70; SENP7 block: 80; SENP6 inh: 63; SENP8 block-2: inactive; SENP1 inh: inactive; SENP8 confirm: inactive; SENP6 confirm: 70; SENP7 conf: 87; Casp3 SENP sel: 82; SENP luc ctr: inactive

Results for COc1ccc(C(=O)/C=C/c2ccccc2F)c(OC(=O)c2ccc([N+](=O)[O-])cc2)c1 ?
SENP8 block-1: inactive; SENP7 block: inactive; SENP6 inh: 60; SENP8 block-2: inactive; SENP1 inh: inactive; SENP8 confirm: inactive; SENP6 confirm: inactive; SENP7 conf: inactive; Casp3 SENP sel: inactive; SENP luc ctr: inactive

How did Nc1ccc(-c2nc3cc(N)ccc3o2)cc1 do in these assays?
SENP8 block-1: inactive; SENP7 block: inactive; SENP6 inh: 52; SENP8 block-2: inactive; SENP1 inh: inactive; SENP8 confirm: inactive; SENP6 confirm: inactive; SENP7 conf: 77; Casp3 SENP sel: 67; SENP luc ctr: 52

Results for CCOC(=O)c1c(C)oc2c1cc(O)c1ccccc12 ?
SENP8 block-1: inactive; SENP7 block: 72; SENP6 inh: inactive; SENP8 block-2: inactive; SENP1 inh: inactive; SENP8 confirm: inactive; SENP6 confirm: inactive; SENP7 conf: inactive; Casp3 SENP sel: inactive; SENP luc ctr: inactive

How did Cc1nc(SCC(=O)N(CC(C)C)C2CCS(=O)(=O)C2)c(C#N)c(C)c1C (stereo unspecified) do in these assays?
SENP8 block-1: inactive; SENP7 block: inactive; SENP6 inh: inactive; SENP8 block-2: inactive; SENP1 inh: inactive

Results for O=C(c1ccccc1F)N1CCN(c2ccc([N+](=O)[O-])c(NCC3CCCO3)c2)CC1 (stereo unspecified) ?
SENP8 block-1: inactive; SENP7 block: 54; SENP6 inh: inactive; SENP8 block-2: inactive; SENP1 inh: inactive; SENP8 confirm: inactive; SENP6 confirm: inactive; SENP7 conf: inactive; Casp3 SENP sel: inactive; SENP luc ctr: inactive

Compound activity (PubChem BioAssay)
